Measured values pooled from the literature.
Protocols differ between the studies behind these lines.
Observed: cell growth or viability

SMILES | cell line | method | tested at | time | measurement | value
CN[C@@H]1C[C@H]2O[C@@](C)([C@@H]1OC)n1c3ccccc3c3c4c(c5c6ccccc6n2c5c31)C(=O)NC4 | U2OS |  |  |  | GI50 | 26 nM
CC1(C)C=Cc2cc(/C=C/C(=O)N3CCN(c4ccc(O)cc4)CC3)ccc2O1 | rat Primary cortical neuron | MTT | 1 µM | 12 h | viability | 98%
C[S@@+]([O-])CCCCN=C=S | Hepa-1c1c7 | crystal violet |  | 48 h | IC50 | 16700 nM
COc1ccc(NC(=O)CC(Nc2ccc(OC)cc2)c2ccc3c(c2)C=CC(C)(C)O3)cc1 (stereo not shown) | rat Primary cortical neuron | MTT | 1 µM | 12 h | viability | > 80%
C[C@H]1CN(c2ccncc2NC(=O)c2ccc(F)c(-c3c(F)cccc3F)n2)C[C@@H](N)[C@@H]1O | KMS-11 | thymidine uptake |  |  | GI50 | 123 nM
C[C@H]1CCC/C=C/[C@@H]2C[C@H](O)C[C@H]2[C@H](O)/C=C/C(=O)O1 | HeLa | ATP luminescence |  |  | EC50 | 40 nM
O=C(Cc1ccc2ccccc2c1)N[C@@H](Cc1ccccc1)C(=O)N[C@H](Cc1ccccc1)C(=O)N[C@H](Cc1ccc(OP(=O)(O)O)cc1)C(=O)O | HeLa | MTT |  | 48 h | IC50 | 500000 nM
COc1cc2c3c(n(CCCNCCO)c(=O)c2cc1OC)-c1cc2c(cc1C3=O)OCO2 | UACC-62 | SRB |  |  | GI50 | 30 nM
CCC1(OC(=O)C(C)c2ccc3cc(OC)ccc3c2)C(=O)OCc2c1cc1n(c2=O)Cc2cc3cc4c(cc3nc2-1)OCO4 (stereo not shown) | HeLa | MTT |  |  | IC50 | 2180 nM
CC1(C)C=Cc2cc(/C=C/C(=O)Oc3ccccc3)ccc2O1 | rat Primary cortical neuron | MTT | 1 µM | 12 h | viability | 81%
